# What was measured:
# [1] = Cytotoxicity against human 518A2 cells after 96 hrs by SRB assay; assay type: functional, cell-based
# Outline: (§1)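 Photometric sulforhodamine B read-out of antiproliferative effect after 96 h of continuous treatment; EC₅₀ values in µM, averaged from three independent experiments each run in triplicate; the assay cut-off is EC₅₀ > 30 µM. Human tumour lines are tested alongside nonmalignant mouse NIH 3T3 fibroblasts.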
# A2780 = experiment: Cytotoxicity against human A2780 cells after 96 hrs by SRB assay; assay type: functional, cell-based; outline: as §1
# A549 = experiment: Cytotoxicity against human A549 cells after 96 hrs by SRB assay; assay type: functional, cell-based; outline: as §1
# MCF7 = experiment: Cytotoxicity against human MCF7 cells after 96 hrs by SRB assay; assay type: functional, cell-based; outline: as §1
# [2] = Cytotoxicity against mouse NIH/3T3 cells after 96 hrs by SRB assay; assay type: cell-based, NIH3T3; outline: as §1
# HeLa = experiment: Cytotoxicity against human HeLa cells after 96 hrs by SRB assay; assay type: functional, cell-based; outline: as §1
# HT-29 = experiment: Cytotoxicity against human HT-29 cells after 96 hrs by SRB assay; assay type: functional, cell-based; conditions: HT-29, 96 h; outline: as §1
# [3] = Homo sapiens, 518A2, 96 h, read-out: EC50
# [4] = Homo sapiens, A2780, 96 h, read-out: EC50
# [5] = Homo sapiens, A549, 96 h, read-out: EC50
# [6] = Homo sapiens, MCF7, 96 h, read-out: EC50
# [7] = Mus musculus, NIH3T3, 96 h, read-out: EC50
Structure (SMILES),"EC50 [1, 3]",EC50 (A2780; [4]),EC50 (A549; [5]),EC50 (MCF7; [6]),"EC50 [2, 7]",EC50 (HeLa),EC50 (HT-29),EC50 ([1]; 518a2),EC50 (A2780; a2780),EC50 (A549; a549),EC50 (MCF7; mcf7),EC50 ([2]; nih3t3)
C=C(C)[C@@H]1CC[C@]2(CO)CC[C@]3(C)[C@H](CC[C@@H]4[C@@]5(C)CC[C@H](OC(C)=O)C(C)(C)[C@@H]5CC[C@]43C)[C@@H]12,15.2 µM,11 µM,14 µM,11.2 µM,> 30 µM,–,–,–,–,–,–,–
C=C(C)[C@@H]1CC[C@]2(C(=O)O)CC[C@]3(C)[C@H](CC[C@@H]4[C@@]5(C)CC[C@H](OC(C)=O)C(C)(C)[C@@H]5CC[C@]43C)[C@@H]12,4.5 µM,18.3 µM,6.2 µM,11 µM,> 30 µM,–,–,–,–,–,–,–
C=C(C)[C@@H]1CC[C@]2(C(=O)NCc3ccccc3)CC[C@]3(C)[C@H](CC[C@@H]4[C@@]5(C)CC[C@H](O)C(C)(C)[C@@H]5CC[C@]43C)[C@@H]12,> 30 µM,11.8 µM,> 30 µM,18 µM,11.1 µM,> 30 µM,–,–,–,–,–,–
C=C(C)[C@@H]1CC[C@]2(C(=O)NO)CC[C@]3(C)[C@H](CC[C@@H]4[C@@]5(C)CC[C@H](OC(C)=O)C(C)(C)[C@@H]5CC[C@]43C)[C@@H]12,1.6 µM,1.3 µM,1.3 µM,1.4 µM,1.1 µM,–,–,–,–,–,–,–
C=C(C)[C@@H]1CC[C@]2(COC(=O)NCC)CC[C@]3(C)[C@H](CC[C@@H]4[C@@]5(C)CCC(=O)C(C)(C)[C@@H]5CC[C@]43C)[C@@H]12,16.6 µM,8.3 µM,20.3 µM,19.7 µM,4.6 µM,13.4 µM,11.5 µM,–,–,–,–,–
C=C(C)[C@@H]1CC[C@]2(COC(=O)Nc3ccccc3)CC[C@]3(C)[C@H](CC[C@@H]4[C@@]5(C)CCC(=O)C(C)(C)[C@@H]5CC[C@]43C)[C@@H]12,> 30 µM,> 30 µM,> 30 µM,> 30 µM,> 30 µM,> 30 µM,> 30 µM,–,–,–,–,–
C=C(C)[C@@H]1CC[C@]2(COC(=O)NCCCCCC)CC[C@]3(C)[C@H](CC[C@@H]4[C@@]5(C)CC[C@H](O)C(C)(C)[C@@H]5CC[C@]43C)[C@@H]12,5.5 µM,7.7 µM,12.7 µM,> 30 µM,> 30 µM,7.4 µM,> 30 µM,–,–,–,–,–
C=C(C)[C@@H]1CC[C@]2(C(=O)NO)CC[C@]3(C)[C@H](CC[C@@H]4[C@@]5(C)CC[C@H](O)C(C)(C)[C@@H]5CC[C@]43C)[C@@H]12,2.4 µM,3.7 µM,5.3 µM,3.9 µM,2 µM,–,–,–,–,–,–,–
C=C(C)[C@@H]1CC[C@]2(COC(=O)NCCCC)CC[C@]3(C)[C@H](CC[C@@H]4[C@@]5(C)CC[C@H](O)C(C)(C)[C@@H]5CC[C@]43C)[C@@H]12,8 µM,7 µM,8.6 µM,12.5 µM,5.7 µM,10.1 µM,7.5 µM,–,–,–,–,–
C=C(C)[C@@H]1CC[C@]2(COC(=O)Nc3ccccc3)CC[C@]3(C)[C@H](CC[C@@H]4[C@@]5(C)CC[C@H](O)C(C)(C)[C@@H]5CC[C@]43C)[C@@H]12,23.9 µM,7.2 µM,> 30 µM,24.6 µM,14.3 µM,11.5 µM,16.3 µM,–,–,–,–,–
C=C(C)[C@@H]1CC[C@]2(C(=O)N(C)OC)CC[C@]3(C)[C@H](CC[C@@H]4[C@@]5(C)CCC(=O)C(C)(C)[C@@H]5CC[C@]43C)[C@@H]12,> 30 µM,20.7 µM,14.5 µM,18.7 µM,26.7 µM,–,–,–,–,–,–,–
C=C(C)[C@@H]1CC[C@]2(C(=O)N(C)OC)CC[C@]3(C)[C@H](CC[C@@H]4[C@@]5(C)CC[C@H](OC(C)=O)C(C)(C)[C@@H]5CC[C@]43C)[C@@H]12,17.5 µM,19.3 µM,20.1 µM,16.4 µM,17.4 µM,–,–,–,–,–,–,–
C=CCONC(=O)[C@]12CC[C@@H](C(=C)C)[C@@H]1[C@H]1CC[C@@H]3[C@@]4(C)CC[C@H](O)C(C)(C)[C@@H]4CC[C@@]3(C)[C@]1(C)CC2,6.7 µM,7.3 µM,4.1 µM,8.6 µM,6.1 µM,–,–,–,–,–,–,–
C=C(C)[C@@H]1CC[C@]2(COC(=O)NCCCCCC)CC[C@]3(C)[C@H](CC[C@@H]4[C@@]5(C)CCC(=O)C(C)(C)[C@@H]5CC[C@]43C)[C@@H]12,> 30 µM,> 30 µM,> 30 µM,> 30 µM,> 30 µM,> 30 µM,> 30 µM,–,–,–,–,–
C=CCONC(=O)[C@]12CC[C@@H](C(=C)C)[C@@H]1[C@H]1CC[C@@H]3[C@@]4(C)CCC(=O)C(C)(C)[C@@H]4CC[C@@]3(C)[C@]1(C)CC2,22.4 µM,19.7 µM,25 µM,18.4 µM,19.7 µM,–,–,–,–,–,–,–
C=C(C)[C@@H]1CC[C@]2(COC(=O)NCCCC)CC[C@]3(C)[C@H](CC[C@@H]4[C@@]5(C)CCC(=O)C(C)(C)[C@@H]5CC[C@]43C)[C@@H]12,> 30 µM,> 30 µM,> 30 µM,> 30 µM,> 30 µM,> 30 µM,> 30 µM,–,–,–,–,–
C=C(C)[C@@H]1CC[C@]2(C(=O)N(C)O)CC[C@]3(C)[C@H](CC[C@@H]4[C@@]5(C)CCC(=O)C(C)(C)[C@@H]5CC[C@]43C)[C@@H]12,6.3 µM,3 µM,6 µM,10.2 µM,5 µM,–,–,–,–,–,–,–
C=C(C)[C@@H]1CC[C@]2(C(=O)N(C)OC)CC[C@]3(C)[C@H](CC[C@@H]4[C@@]5(C)CC[C@H](O)C(C)(C)[C@@H]5CC[C@]43C)[C@@H]12,7.3 µM,7.6 µM,19 µM,10.2 µM,7.7 µM,–,–,–,–,–,–,–
C=CCONC(=O)[C@]12CC[C@@H](C(=C)C)[C@@H]1[C@H]1CC[C@@H]3[C@@]4(C)CC[C@H](OC(C)=O)C(C)(C)[C@@H]4CC[C@@]3(C)[C@]1(C)CC2,7.6 µM,5.9 µM,6.6 µM,12.2 µM,> 30 µM,–,–,–,–,–,–,–
C=C(C)[C@@H]1CC[C@]2(C(=O)N(C)O)CC[C@]3(C)[C@H](CC[C@@H]4[C@@]5(C)CC[C@H](O)C(C)(C)[C@@H]5CC[C@]43C)[C@@H]12,–,–,–,–,–,–,–,ND(Insoluble),ND(Insoluble),ND(Insoluble),ND(Insoluble),ND(Insoluble)
C=C(C)[C@@H]1CC[C@]2(COC(=O)NCCC)CC[C@]3(C)[C@H](CC[C@@H]4[C@@]5(C)CCC(=O)C(C)(C)[C@@H]5CC[C@]43C)[C@@H]12,> 30 µM,> 30 µM,> 30 µM,> 30 µM,> 30 µM,> 30 µM,> 30 µM,–,–,–,–,–
C=C(C)[C@@H]1CC[C@]2(C(=O)NOC)CC[C@]3(C)[C@H](CC[C@@H]4[C@@]5(C)CC[C@H](OC(C)=O)C(C)(C)[C@@H]5CC[C@]43C)[C@@H]12,8 µM,8.9 µM,11.7 µM,13.5 µM,9.5 µM,–,–,–,–,–,–,–
C=C(C)[C@@H]1CC[C@]2(C(=O)N(C)O)CC[C@]3(C)[C@H](CC[C@@H]4[C@@]5(C)CC[C@H](OC(C)=O)C(C)(C)[C@@H]5CC[C@]43C)[C@@H]12,3.5 µM,2 µM,4.3 µM,2.3 µM,2.9 µM,–,–,–,–,–,–,–
C=C(C)[C@@H]1CC[C@]2(C(=O)NOC)CC[C@]3(C)[C@H](CC[C@@H]4[C@@]5(C)CC[C@H](O)C(C)(C)[C@@H]5CC[C@]43C)[C@@H]12,5.8 µM,12.3 µM,6.9 µM,21.9 µM,15.2 µM,–,–,–,–,–,–,–
C=C(C)[C@@H]1CC[C@]2(C(=O)NOC)CC[C@]3(C)[C@H](CC[C@@H]4[C@@]5(C)CCC(=O)C(C)(C)[C@@H]5CC[C@]43C)[C@@H]12,17.2 µM,12 µM,6.1 µM,13.8 µM,12.7 µM,–,–,–,–,–,–,–
C=C(C)[C@@H]1CC[C@]2(COC(C)=O)CC[C@]3(C)[C@H](CC[C@@H]4[C@@]5(C)CC[C@H](OC(C)=O)C(C)(C)[C@@H]5CC[C@]43C)[C@@H]12 [BETULIN DIACETATE],> 30 µM,> 30 µM,> 30 µM,> 30 µM,> 30 µM,–,–,–,–,–,–,–
C=C(C)[C@@H]1CC[C@]2(C(=O)O)CC[C@]3(C)[C@H](CC[C@@H]4[C@@]5(C)CC[C@H](O)C(C)(C)[C@@H]5CC[C@]43C)[C@@H]12 [BETULINIC ACID],9.4 µM,8.8 µM,17.1 µM,10.2 µM,16.1 µM,–,–,–,–,–,–,–
C=C(C)[C@@H]1CC[C@]2(CO)CC[C@]3(C)[C@H](CC[C@@H]4[C@@]5(C)CC[C@H](O)C(C)(C)[C@@H]5CC[C@]43C)[C@@H]12 [BETULIN],> 30 µM,> 30 µM,> 30 µM,> 30 µM,> 30 µM,–,–,–,–,–,–,–
C=C(C)[C@@H]1CC[C@]2(C(=O)O)CC[C@]3(C)[C@H](CC[C@@H]4[C@@]5(C)CCC(=O)C(C)(C)[C@@H]5CC[C@]43C)[C@@H]12 [BETUNOLIC ACID],29 µM,20.4 µM,25.9 µM,25.9 µM,13.1 µM,–,–,–,–,–,–,–
